According to ChEMBL document CHEMBL1914423, “New imidazo[2,1-b]thiazole derivatives: synthesis, in vitro anticancer evaluation, and in silico studies” (Eur J Med Chem, 2011):

How the values were obtained:
Format in all cases: functional
NCI/ADR-RES = experiment: Anticancer activity against human NCI/ADR-RES cells assessed as cell growth at 10^-5 M after 48 hrs by SRB assay; details: read-out: Activity
SK-MEL-5 = experiment: Anticancer activity against human SK-MEL-5 cells assessed as cell growth at 10^-5 M after 48 hrs by SRB assay; details: SK-MEL-5, 48 h, read-out: Activity
K562 = experiment: Anticancer activity against human K562 cells assessed as cell growth at 10^-5 M after 48 hrs by SRB assay; details: K562, 48 h, read-out: Activity
In short: (§1)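 NCI-60 single-dose screen at one concentration. Cells grown in RPMI 1640 with 5% FBS and 2 mM L-glutamine, plated at 5000–40,000 cells/well, and pre-incubated 24 h at 37 °C in 5% CO2 before DMSO-dissolved drug was added. Cells fixed with TCA, SRB-stained, absorbance read at 515 nm. Percent growth calculated against time-zero and untreated control plates.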

SNB-19 = experiment: Anticancer activity against human SNB19 cells assessed as cell growth at 10^-5 M after 48 hrs by SRB assay; details: SNB-19, 48 h, read-out: Activity
KM12 = experiment: Anticancer activity against human KM12 cells assessed as cell growth at 10^-5 M after 48 hrs by SRB assay; details: KM12, 48 h, read-out: Activity; in short: as §1
OVCAR-5 = experiment: Anticancer activity against human OVCAR5 cells assessed as cell growth at 10^-5 M after 48 hrs by SRB assay; details: OVCAR-5, 48 h, read-out: Activity
SF-295 = experiment: Anticancer activity against human SF295 cells assessed as cell growth at 10^-5 M after 48 hrs by SRB assay; details: SF-295, 48 h, read-out: Activity
U-251 = experiment: Anticancer activity against human U251 cells assessed as cell growth at 10^-5 M after 48 hrs by SRB assay; details: U-251, 48 h, read-out: Activity
In short: (§2)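 NCI-60 single-dose screen: cells in RPMI 1640 with 5% FBS and 2 mM L-glutamine, plated at 5000–40,000 cells/well by doubling time, and preincubated 24 h at 37 °C. Compound given at one concentration from DMSO stock. Cells TCA-fixed and SRB-stained, absorbance at 515 nm. Percent growth relative to time-zero and untreated controls; inhibition % = 100 − growth %.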

A549 = experiment: Anticancer activity against human A549 cells assessed as cell growth at 10^-5 M after 48 hrs by SRB assay; details: A549, 48 h, read-out: Activity; in short: as §1
SR = experiment: Anticancer activity against human SR cells assessed as cell growth at 10^-5 M after 48 hrs by SRB assay; details: read-out: Activity; in short: as §2
A498 = experiment: Anticancer activity against human A498 cells assessed as cell growth at 10^-5 M after 48 hrs by SRB assay; details: A498, 48 h, read-out: Activity; in short: as §1
NCI-H23 = experiment: Anticancer activity against human NCI-H23 cells assessed as cell growth at 10^-5 M after 48 hrs by SRB assay; details: NCI-H23, 48 h, read-out: Activity
HOP-92 = experiment: Anticancer activity against human HOP92 cells assessed as cell growth at 10^-5 M after 48 hrs by SRB assay; details: HOP-92, 48 h, read-out: Activity; in short: as §1
SK-OV-3 = experiment: Anticancer activity against human SKOV3 cells assessed as cell growth at 10^-5 M after 48 hrs by SRB assay; details: SK-OV-3, 48 h, read-out: Activity
DU-145 = experiment: Anticancer activity against human DU145 cells assessed as cell growth at 10^-5 M after 48 hrs by SRB assay; details: DU-145, 48 h, read-out: Activity; in short: as §1
CCRF-CEM = experiment: Anticancer activity against human CCRF-CEM cells assessed as cell growth at 10^-5 M after 48 hrs by SRB assay; details: read-out: Activity; in short: as §1
OVCAR-8 = experiment: Anticancer activity against human OVCAR8 cells assessed as cell growth at 10^-5 M after 48 hrs by SRB assay; details: OVCAR-8, 48 h, read-out: Activity
EKVX = experiment: Anticancer activity against human EKVX cells assessed as cell growth at 10^-5 M after 48 hrs by SRB assay; details: read-out: Activity; in short: as §1
LOX IMVI = experiment: Anticancer activity against human LOXIMVI cells assessed as cell growth at 10^-5 M after 48 hrs by SRB assay; details: read-out: Activity; in short: as §1
COLO 205 = experiment: Anticancer activity against human COLO205 cells assessed as cell growth at 10^-5 M after 48 hrs by SRB assay; details: COLO 205, 48 h, read-out: Activity; in short: as §1
786-0 = experiment: Anticancer activity against human 786-0 cells assessed as cell growth at 10^-5 M after 48 hrs by SRB assay; details: 786-0, 48 h, read-out: Activity; in short: as §1
SNB-75 = experiment: Anticancer activity against human SNB75 cells assessed as cell growth at 10^-5 M after 48 hrs by SRB assay; details: SNB-75, 48 h, read-out: Activity; in short: as §2
SF-268 = experiment: Anticancer activity against human SF268 cells assessed as cell growth at 10^-5 M after 48 hrs by SRB assay; details: SF-268, 48 h, read-out: Activity
MDA-MB-468 = experiment: Anticancer activity against human MDA-MB-468 cells assessed as cell growth at 10^-5 M after 48 hrs by SRB assay; details: MDA-MB-468, 48 h, read-out: Activity
HCT-15 = experiment: Anticancer activity against human HCT15 cells assessed as cell growth at 10^-5 M after 48 hrs by SRB assay; details: HCT-15, 48 h, read-out: Activity; in short: as §1
MCF7 = experiment: Anticancer activity against human MCF7 cells assessed as cell growth at 10^-5 M after 48 hrs by SRB assay; details: MCF7, 48 h, read-out: Activity; in short: as §1
HOP-62 = experiment: Anticancer activity against human HOP62 cells assessed as cell growth at 10^-5 M after 48 hrs by SRB assay; details: HOP-62, 48 h, read-out: Activity; in short: as §1
NCI-H226 = experiment: Anticancer activity against human NCI-H226 cells assessed as cell growth at 10^-5 M after 48 hrs by SRB assay; details: NCI-H226, 48 h, read-out: Activity
PC-3 = experiment: Anticancer activity against human PC3 cells assessed as cell growth at 10^-5 M after 48 hrs by SRB assay; details: PC-3, 48 h, read-out: Activity
NCI-H460 = experiment: Anticancer activity against human NCI-H460 cells assessed as cell growth at 10^-5 M after 48 hrs by SRB assay; details: NCI-H460, 48 h, read-out: Activity

Structure (SMILES)	growth at 10 µM (NCI/ADR-RES) [%]	growth at 10 µM (SK-MEL-5) [%]	growth at 10 µM (K562) [%]	growth at 10 µM (SNB-19) [%]	growth at 10 µM (KM12) [%]	growth at 10 µM (OVCAR-5) [%]	growth at 10 µM (SF-295) [%]	growth at 10 µM (U-251) [%]	growth at 10 µM (A549) [%]	growth at 10 µM (SR) [%]	growth at 10 µM (A498) [%]	growth at 10 µM (NCI-H23) [%]	growth at 10 µM (HOP-92) [%]	growth at 10 µM (SK-OV-3) [%]	growth at 10 µM (DU-145) [%]	growth at 10 µM (CCRF-CEM) [%]	growth at 10 µM (EKVX) [%]	growth at 10 µM (LOX IMVI) [%]	growth at 10 µM (COLO 205) [%]	growth at 10 µM (786-0) [%]	further results
COc1cccc(-c2nc3sccn3c2-c2ccnc(NCCNC(=O)c3ccccc3O)n2)c1	54.6	48.6	59.4	118	77.2	112	101	103	82.5	95	89.7	93.4	75.5	90	94.5	34.7	98.9	68.5	107	91	growth at 10 µM (OVCAR-8): 55.2%; growth at 10 µM (SNB-75): 103%; growth at 10 µM (SF-268): 93.6%; growth at 10 µM (MDA-MB-468): 102%; growth at 10 µM (HCT-15): 66.1%; growth at 10 µM (MCF7): 88.5%; growth at 10 µM (HOP-62): 114%; growth at 10 µM (NCI-H226): 97.7%; growth at 10 µM (PC-3): 62.8%; growth at 10 µM (NCI-H460): 92.1%
COc1cccc(-c2nc3sccn3c2-c2ccnc(NCCNC(=O)c3cc(C(F)(F)F)cc(C(F)(F)F)c3)n2)c1	72.7	75	83.5	99.2	79.4	101	94.5	92	81.2	78.1	95.6	102	38.5	97	94.4	69.9	84.4	92.5	93.4	75.9	growth at 10 µM (OVCAR-8): 82.4%; growth at 10 µM (SNB-75): 75.8%; growth at 10 µM (SF-268): 82.5%; growth at 10 µM (MDA-MB-468): 95.6%; growth at 10 µM (HCT-15): 83.8%; growth at 10 µM (MCF7): 72.5%; growth at 10 µM (HOP-62): 109%; growth at 10 µM (NCI-H226): 102%; growth at 10 µM (PC-3): 49.5%; growth at 10 µM (NCI-H460): 92.2%
COc1cccc(-c2nc3sccn3c2-c2ccnc(NCCNC(=O)c3cc(N4CCOCC4)cc(C(F)(F)F)c3)n2)c1	76.5	66.2	90.1	103	83.2	110	83.7	100	82.2	80.7	86	110	59.1	99.4	94.6	49.4	84.8	79.2	73.3	74.4	growth at 10 µM (SNB-75): 72.2%; growth at 10 µM (SF-268): 85.7%; growth at 10 µM (MDA-MB-468): 98.1%; growth at 10 µM (HCT-15): 88.5%; growth at 10 µM (MCF7): 84.9%; growth at 10 µM (HOP-62): 112%; growth at 10 µM (NCI-H226): 104%; growth at 10 µM (PC-3): 66.3%; growth at 10 µM (NCI-H460): 95.6%
O=C(NCCNc1nccc(-c2c(-c3cccc(O)c3)nc3sccn23)n1)c1cccc(C(F)(F)F)c1	98.3	52.6	56.2	116	81	113	69.6	84.8	71.3	97	84.5	81	83.8	84.2	91.4	37.5	91.6	53.4	71.1	89.3	growth at 10 µM (SNB-75): 73.8%; growth at 10 µM (SF-268): 86.7%; growth at 10 µM (MDA-MB-468): 70.5%; growth at 10 µM (HCT-15): 87.8%; growth at 10 µM (MCF7): 75.3%; growth at 10 µM (HOP-62): 114%; growth at 10 µM (NCI-H226): 88.5%; growth at 10 µM (PC-3): 67.3%; growth at 10 µM (NCI-H460): 85.7%
